Experiment [1] addresses T1, 20S proteasome (Homo sapiens) (UniProt P49721+P20618+P28074+P28062+P28065+P28072+P25786+P25787+P25788+P25789+P28066+P60900+O14818+Q8TAA3+P40306+A5LHX3+P49720+P28070+Q99436). Description: Effect on alpha-face conformations of latent human erythrocytes 20S proteasome assessed as closed state conformation at 1 uM by atomic force microscopic method (reference value: 70%).

Experiment [2] deals with T1, 20S proteasome (Homo sapiens). Description: Effect on alpha-face conformations of latent human erythrocytes 20S proteasome assessed as open state conformation at 1 uM by atomic force microscopic method (reference value: 7%).
The target of experiment [3] is T2, Proteasome Macropain subunit MB1 (Homo sapiens) (UniProt P28074).
T2 sequence (whole entry): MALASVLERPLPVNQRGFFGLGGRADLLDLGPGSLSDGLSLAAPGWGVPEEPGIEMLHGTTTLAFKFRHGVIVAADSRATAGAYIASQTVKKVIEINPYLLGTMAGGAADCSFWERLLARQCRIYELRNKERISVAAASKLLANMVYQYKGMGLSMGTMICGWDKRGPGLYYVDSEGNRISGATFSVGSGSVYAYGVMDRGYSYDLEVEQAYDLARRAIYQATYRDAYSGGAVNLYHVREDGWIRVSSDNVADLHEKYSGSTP
Description: Positive allosteric modulation of latent human erythrocytes 20S proteasome chymotrypsin like activity up to 10 uM using LFP as substrate measured every 2 mins up to 60 mins by fluorescence assay.

Experiment [4] has as its target T3, Proteasome component C5 (Homo sapiens) (UniProt P20618).
T3 sequence (whole entry): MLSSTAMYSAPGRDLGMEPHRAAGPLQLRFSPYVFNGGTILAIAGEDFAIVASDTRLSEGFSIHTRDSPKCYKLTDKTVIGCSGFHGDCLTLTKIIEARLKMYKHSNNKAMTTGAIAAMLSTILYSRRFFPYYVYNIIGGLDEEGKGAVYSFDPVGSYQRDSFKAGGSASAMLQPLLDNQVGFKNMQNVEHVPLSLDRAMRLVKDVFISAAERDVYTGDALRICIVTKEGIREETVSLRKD
Description: Negative allosteric modulation of SDS-activated human erythrocytes 20S proteasome caspase like activity at lower concentration using Z-LLE-AMC as substrate measured every 2 mins up to 60 mins by fluorescence assay.

In experiment [5] the target is T1, 20S proteasome (Homo sapiens). Description: Negative allosteric modulation of SDS-activated human erythrocytes 20S proteasome assessed as reduction in yeast enolase degradation at 10 uM after 4 hr by SDS-PAGE analysis.
For experiment [6], the target named is T2, Proteasome Macropain subunit MB1 (Homo sapiens). Put plainly: Positive allosteric modulation of latent human erythrocytes 20S proteasome chymotrypsin like activity up to 10 uM using Suc-LLVY-AMC as substrate measured every 2 mins up to 60 mins by fluorescence assay. Summed up:
(§1)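 1.4 nM CP (0.001 mg/mL) in 50 mM Tris-HCl pH 8.0, activated with 0.005% SDS where stated, otherwise latent. Suc-LLVY-AMC at 100 μM final. AMC fluorescence read every 2 min up to 60 min at 37 °C. Activity relative to DMSO-treated enzyme, from at least three independent replicates. Peptide stocks 10 mM in DMSO.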

For experiment [7] the target is unchanged. Put plainly: Negative allosteric modulation of SDS-activated human erythrocytes 20S proteasome chymotrypsin like activity using Suc-LLVY-AMC as substrate measured every 2 mins up to 60 mins by fluorescence assay. Summed up:
as §1

For experiment [8], the target named is Proteasome Macropain subunit (Homo sapiens) (UniProt P49721). Description: Negative allosteric modulation of SDS-activated human erythrocytes 20S proteasome trypsin like activity at 10 uM using Boc-LRR-AMC as substrate measured every 2 mins up to 60 mins by fluorescence assay.
Experiment [9] addresses T1, 20S proteasome (Homo sapiens). Put plainly: Effect on alpha-face conformations of latent human erythrocytes 20S proteasome assessed as intermediate state conformation at 10 uM by atomic force microscopic method (reference value: 22%).
The target is the same in experiment [10]. Description: Negative allosteric modulation of SDS-activated human erythrocytes 20S proteasome assessed as reduction in human alpha-synuclein degradation at 1 uM after 1 hr by SDS-PAGE analysis. Summed up:
(§2)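 Human α-synuclein or yeast enolase digested by human 20S activated with 0.01% SDS (20S:substrate 1:100 pmol α-syn, 1:10 pmol enolase) in 20 mM HEPES pH 7.4 at 37 °C for 1 h (α-syn) or 4 h (enolase). DMSO at or below 0.05%. SDS–PAGE (12% or 10%) with Coomassie staining; remaining substrate densitometry as percent of control; at least three experiments, mean ± SEM.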

Experiment [11] has the same target. Description: Effect on alpha-face conformations of latent human erythrocytes 20S proteasome assessed as open state conformation at 10 uM by atomic force microscopic method (reference value: 7%).
The target is the same in experiment [12]. Put plainly: Negative allosteric modulation of SDS-activated human erythrocytes 20S proteasome assessed as reduction in human alpha-synuclein degradation at 10 uM after 1 hr by SDS-PAGE analysis. Summed up:
as §2

Experiment [13] concerns the target T2, Proteasome Macropain subunit MB1 (Homo sapiens). Put plainly: Positive allosteric modulation of latent human erythrocytes 20S proteasome chymotrypsin like activity up to 10 uM using LFP as substrate measured every 2 mins up to 60 mins by fluorescence assay.
In experiment [14] the target is T1, 20S proteasome (Homo sapiens). Put plainly: Negative allosteric modulation of SDS-activated human erythrocytes 20S proteasome assessed as reduction in yeast enolase degradation at 1 uM after 4 hr by SDS-PAGE analysis.
For experiment [15] the target is unchanged. Description: Effect on alpha-face conformations of latent human erythrocytes 20S proteasome assessed as closed state conformation at 10 uM by atomic force microscopic method (reference value: 70%).
Experiment [16] addresses T2, Proteasome Macropain subunit MB1 (Homo sapiens). Put plainly: Negative allosteric modulation of SDS-activated human erythrocytes 20S proteasome chymotrypsin like activity up to 10 uM using LFP as substrate measured every 2 mins up to 60 mins by fluorescence assay.

One compound from ChEMBL document CHEMBL4371016, “Proline- and Arginine-Rich Peptides as Flexible Allosteric Modulators of Human Proteasome Activity” (J Med Chem, 2019) can be followed below.

Calls of active or inactive are those of the source. No cut-off for these calls is given here. Residues, ends and D or L forms follow the SMILES beside them.

Proteasome Macropain subunit (Homo sapiens), sequence (P49721 whole entry): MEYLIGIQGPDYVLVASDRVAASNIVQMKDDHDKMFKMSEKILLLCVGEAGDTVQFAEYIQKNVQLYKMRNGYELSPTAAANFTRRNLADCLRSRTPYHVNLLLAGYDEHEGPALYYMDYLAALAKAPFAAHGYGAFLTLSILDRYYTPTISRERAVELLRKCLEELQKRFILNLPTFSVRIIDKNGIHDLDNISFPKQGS

Turning to `CC(C)C[C@H](NC(=O)[C@H](Cc1ccc(O)cc1)NC(=O)[C@@H]1CCCN1C(=O)[C@@H]1CCCN1C(=O)[C@H](CCCNC(=N)N)NC(=O)[C@@H]1CCCN1C(=O)[C@H](CCCNC(=N)N)NC(=O)[C@H](CCCNC(=N)N)NC(=O)[C@@H](N)CCCNC(=N)N)C(=O)N1CCC[C@H]1C(=O)N[C@@H](CCCNC(=N)N)C(=O)N[C@@H](Cc1c[nH]c2ccccc12)C(=O)NCC(=O)O` (H-RRRPRPPYLPRWG-OH), the Activity in experiment [1] is 73%; in [2], < 3%; in experiment [7] it was “Dose-dependent effect”; in experiment [9], 25%; in [11], 18%; in experiment [15], 57%. The result in [3], in [6] and in [13] was inactive. Further, the outcome in experiment [4], in experiment [5], in experiment [8], in experiment [10], in experiment [12] and in experiment [14] was Active. Besides, the outcome in experiment [16] was Active.
